Measured values collected from several papers.
Lines come from different studies, so protocols differ. In brackets after ≈: the same amount, converted by molar mass.

Structure (SMILES) | target or system | test | test system | conditions | quantity | result
O=C(Nc1ccc(Cl)cc1)Nc1ccc(-c2cn(Cc3ccc(Cl)cc3)nn2)cc1 | NCI-H1299 | cell growth or viability, CCK-8 |  | 50 µM, 72 h | viability | 88.1%
COc1ccc(NC(=O)NCc2cn(Cc3ccc(Cl)cc3)nn2)cc1 | NCI-H1299 | cell growth or viability, CCK-8 |  | 50 µM, 72 h | viability | 79.3%
Cc1ccc(N=Nc2c(N)nn3c(-c4ccco4)cc(-c4ccc(OCc5ccccc5)cc4)nc23)cc1 | Enterobacter cloacae | microbial killing | ATCC23355 |  | MBC | 125 µg/mL (≈ 250 µM)
Cc1ccc2[nH]nc(-c3nnc(Nc4ccc(Cl)cc4)s3)c2c1 | Serratia marcescens | microbial growth | ATCC8100 |  | MIC | 65.8 µg/mL (≈ 192 µM)
O=C(Nc1ccc(Cl)cc1)Nc1ccc(-c2cn(Cc3ccc(Br)cc3)nn2)cc1 | NCI-H1299 | cell growth or viability, CCK-8 |  | 50 µM, 72 h | viability | 89.9%
Cc1n[nH]c2ccc3nc(-c4ccc(C(=O)NCCN(C)C)cc4)c4c(c3c12)CCCCC4 | 22Rv1 | cell growth or viability |  | 72 h | GI50 | 7.15 µM
COc1ccc(NC(=O)Nc2cccc(-c3cn(Cc4ccc(C)cc4)nn3)c2)cc1 | NCI-H1299 | cell growth or viability, CCK-8 |  | 50 µM, 72 h | viability | 156%
Nc1nn2c(-c3ccco3)cc(-c3ccc(OCc4ccccc4)cc3)nc2c1N=Nc1ccc(F)cc1 | Enterobacter cloacae | microbial killing | ATCC23355 |  | MBC | 62.5 µg/mL (≈ 124 µM)
O=C(Nc1ccc(Cl)cc1)Nc1cccc(-c2cn(Cc3ccc(Cl)cc3)nn2)c1 | NCI-H1299 | cell growth or viability, CCK-8 |  | 50 µM, 72 h | viability | 76.3%
CC[C@H]1OC(=O)[C@H](C)[C@@H](O[C@H]2C[C@@](C)(OC)[C@@H](O)[C@H](C)O2)[C@H](C)[C@@H](O[C@@H]2O[C@H](C)C[C@H](N(C)C)[C@H]2O)[C@](C)(O)C[C@@H](C)CN(C)[C@H](C)[C@@H](O)[C@]1(C)O | Serratia marcescens | microbial growth | ATCC8100 |  | MIC | < 98 µg/mL
Cc1ccc(N=Nc2c(N)nn3c(-c4ccc(Cl)cc4Cl)cc(-c4ccc(OCc5ccccc5)cc4)nc23)cc1 | Enterobacter cloacae | microbial killing | ATCC23355 |  | MBC | 62.5 µg/mL (≈ 108 µM)
O=C(Nc1ccc(-c2cn(Cc3ccc(Br)cc3)nn2)cc1)Nc1ccccc1Br | NCI-H1299 | cell growth or viability, CCK-8 |  | 50 µM, 72 h | viability | 115%
CC(C)(C)c1cc(NC(=O)Nc2ccc(-c3cn4c(n3)sc3cc(OCCN5CCOCC5)ccc34)cc2)no1 | 22Rv1 | cell growth or viability |  | 72 h | GI50 | > 10 µM
COc1ccc(NC(=O)NCc2cn(Cc3ccc(Br)cc3)nn2)cc1 | NCI-H1299 | cell growth or viability, CCK-8 |  | 50 µM, 72 h | viability | 91.9%
Cc1ccc(-c2cc(-c3ccc(OCc4ccccc4)cc3)nc3c(N=Nc4ccc(F)cc4)c(N)nn23)cc1 | Enterobacter cloacae | microbial killing | ATCC23355 |  | MBC | 125 µg/mL (≈ 236 µM)
CN(C)CCNC(=O)c1ccc(-c2nc3ccc4[nH]ncc4c3c3c2CCCCC3)cc1 | 22Rv1 | cell growth or viability |  | 72 h | GI50 | 4.12 µM
O=C(Nc1ccc(Cl)cc1)Nc1cccc(-c2cn(Cc3cccc(Br)c3)nn2)c1 | NCI-H1299 | cell growth or viability, CCK-8 |  | 50 µM, 72 h | viability | 94.7%
Cc1ccc(N=Nc2c(N)nn3c(-c4ccc(C)cc4)cc(-c4ccc(OCc5ccccc5)cc4)nc23)cc1 | Enterobacter cloacae | microbial killing | ATCC23355 |  | MBC | 62.5 µg/mL (≈ 119 µM)
